pIC50: −log10 of the molar value. Where two headings read alike, the source gives them in different places. Marks after values point to notes of the source that are not given here. Some results are limits rather than exact numbers.

Data on three molecules can be found in PMC6468299 (Nucleic Acids Research, 2019).

One data set relates to HepG2 (liver). The experiment in a line: Cytotoxicity, sulforhodamine B assay, HepG2. The class given is cell-based, human. To be noted: day 11, four doses. The essentials: (§1)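 Cells were grown 1 week in glucose- or galactose-containing medium, then seeded in 96-well plates. iCell cardiomyocytes were seeded on gelatin-coated plates and grown 5 days. Test compounds in 1:1 ethanol:water were added at each media change on days 0, 3, 7 and 10 (four doses), at up to 250 μM. Final ethanol was 2.5% at 250 μM and 1% otherwise. Total protein was read by sulforhodamine B on day 11. CC50 was fitted from triplicates.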

Another data set has as its system COLO 205 (intestine). The experiment in a line: Cytotoxicity, sulforhodamine B assay, COLO 205. The class given is cell-based, human. The note with it: day 11. The essentials: as §1
(In general: Sulforhodamine B stains cellular protein and so reports cell mass.)

In a further data set the test system is SkMC (muscle). The experiment in a line: Cytotoxicity, sulforhodamine B assay, SkMC. The note with it: SkMC, day 11. Type of data set: cell-based, human. The gist of the method: as §1
The subject of a further data set is SNB-78 (CNS). Briefly: Cytotoxicity, sulforhodamine B assay, SNB-78. Type of data set: cell-based, human. To be noted: for CC50: day 11. The essentials: as §1
A further data set deals with Caki-1 (kidney). Briefly: Cytotoxicity, sulforhodamine B assay, Caki-1. Type of data set: cell-based, human. To be noted: day 11. The essentials: as §1
A short description of data set [1]: In vitro metabolism of 2′-F-monomers in human liver S9. The note with it: 10 μM, human liver S9 1 mg/ml, 37°C, 1 h. The class given is in vitro ADME.
The format of data set [2] is in vivo, Sprague Dawley rats. The note with it: single 30 mg/kg sc; for amount excreted in bile: rat bile collected over 168 h; for amount excreted in urine: rat urine collected over 168 h. The essentials:
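Rats (3 male, 3 female) received a single subcutaneous 30 mg/kg dose of test GalNAc–siRNA. Liver, kidney, heart, plasma, urine and bile were sampled, with urine and bile collected over 168 h. Samples were ACN/water-precipitated, dried and dephosphorylated with calf intestinal alkaline phosphatase (pH 8.0, 37°C, 1 h). 2′-F-nucleosides were quantified by LC-MS/MS against matrix standards ([…]). Values are group means.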

The next data set deals with Molt-4 (blood). The experiment in a line: Cytotoxicity, sulforhodamine B assay, Molt-4. The class given is cell-based, human. To be noted: day 11. The gist of the method:
as §1

Data set [3] is described as follows: Cytotoxicity, sulforhodamine B assay, HepG2. Type of data set: cell-based, human. The note with it: human, HepG2 cells (liver), day 11, four doses. The gist of the method:
as §1

Data set [4] in a line: Cytotoxicity, sulforhodamine B assay, iCell cardiomyocytes. Type of data set: cell-based. The note with it: human, iCell cardiomyocytes (heart). The essentials: as §1
A short description of data set [5]: Cytotoxicity, sulforhodamine B assay, COLO 205. The class given is cell-based, human. The note with it: human, COLO 205 cells (intestine), day 11. The essentials:
as §1

Data set [6] is described as follows: Cytotoxicity, sulforhodamine B assay, SkMC. The note with it: human, SkMC cells (muscle), CC50, SkMC, day 11. The class given is cell-based, human. The essentials: as §1
Data set [7] in a line: Cytotoxicity, sulforhodamine B assay, SNB-78. Type of data set: cell-based, human. The note with it: human, SNB-78 cells (CNS), day 11. The essentials:
as §1

Data set [8] in a line: Cytotoxicity, sulforhodamine B assay, Caki-1. The class given is cell-based, human. The note with it: human, Caki-1 cells (kidney), day 11. The gist of the method:
as §1

The subject of data set [9] is mitochondrial DNA (MT-CO1). The experiment in a line: Mitochondrial DNA quantification by qPCR. Type of data set: cell-based, human. To be noted: across all cell lines, at ≤4 μM, day 11. The essentials:
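Cells were treated as in the 11-day, four-dose cytotoxicity protocol in glucose or galactose medium. DNA was then quantified by TaqMan qPCR, with nuclear DNA measured using a succinate dehydrogenase-specific probe.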

A short description of data set [10]: Cytotoxicity, sulforhodamine B assay, Molt-4. Type of data set: cell-based, human. To be noted: human, Molt-4 cells (blood), day 11. The essentials:
as §1

Data set [11] deals with human cellular polymerases. The note with it: cited from earlier work.

Consider `Nc1nc2c(ncn2[C@@H]2O[C@H](CO)[C@@H](O)[C@H]2F)c(=O)[nH]1` [2′-F-G, 2′-F-guanosine], for which the CC50 (commonly the concentration that lowers cell viability or growth by half) in the data set on HepG2 (liver) (HepG2, Galactose media) is 112 µM; in the data set on HepG2 (liver) (HepG2, Glucose media), 115 µM; with COLO 205 (intestine) (COLO 205, Galactose media), 22 µM; in the data set on COLO 205 (intestine) (COLO 205, Glucose media), 19 µM; with SkMC (muscle) (Galactose media), 110 µM; in the data set with SkMC (muscle) (Glucose media), 127 µM. Also, the CC50 in the data set on SNB-78 (CNS) (SNB-78, Galactose media) stood at 12 µM; in the data set on SNB-78 (CNS) (SNB-78, Glucose media), 35 µM; in the data set with Caki-1 (kidney) (Caki-1, Galactose media) it was 30 µM; with Caki-1 (kidney) (Caki-1, Glucose media) it was 32 µM; in the data set with Molt-4 (blood) (Molt-4, Galactose media), 12 µM; with Molt-4 (blood) (Molt-4, Glucose media), 15 µM. Also, the “decrease of CC50 in galactose compared to glucose media” value in the data set with SNB-78 (CNS) (SNB-78) was 2–10 fold. In addition, in data set [1], the “metabolic fate of 2′-F-nucleoside” value was “stable”. The “amount excreted in bile” value in data set [2] (ALN-TTRSC02 (ESC)) was <0.0004* μg; in data set [2] (revusiran (STC)) it was 0.042 µg. In addition, the “% dose excreted in bile” value in [2] (rat bile over 168 h, ALN-TTRSC02 (ESC)) is reported as <0.0003* % dose. The Cmax (commonly the highest concentration seen after dosing) in [2] (rat heart, ALN-TTRSC02 (ESC)) was below 500 nM; in [2] (rat heart, revusiran (STC)), below 500 nM; in data set [2] (rat kidney, ALN-TTRSC02 (ESC)), below 500 nM; in data set [2] (rat kidney, revusiran (STC)), 2600 nM; in data set [2] (rat liver, monomer liberated from ALN-TTRSC02 (ESC)), 1700 nM; in data set [2] (rat liver, monomer liberated from revusiran (STC)), 10800 nM. The maximum concentration (Cmax) in [2] (rat plasma, ALN-TTRSC02 (ESC)) was below 30 nM; in data set [2] (rat plasma, revusiran (STC)), below 30 nM. Also, the AUClast in data set [2] (rat kidney, revusiran (STC)) was determined as 150 µM·h; in data set [2] (rat liver, ALN-TTRSC02 (ESC)) it was 138 µM·h; in data set [2] (rat liver, revusiran (STC)), 722 µM·h. The “t1/2 (elimination half-life)” value in data set [2] (rat kidney, revusiran (STC)) came out at 46.9 h. The tmax in [2] (rat kidney, revusiran (STC)) turned out to be 16 h; in [2] (rat liver, ALN-TTRSC02 (ESC)), 48 h; in data set [2] (rat liver, revusiran (STC)), 36 h. In addition, the “amount excreted in urine” value in [2] (ALN-TTRSC02 (ESC)) is <0.003* μg; in [2] (revusiran (STC)), 1.3 µg. Further, the “% dose excreted in urine” value in data set [2] (rat urine over 168 h, ALN-TTRSC02 (ESC)) is <0.002* % dose.

As for `Nc1ccn([C@H]2CC[C@@H](CO)O2)c(=O)n1` [ddC, 2′,3′-Dideoxycytidine], the CC50 at 11 days in data set [3] (CC50, HepG2, Galactose media) is above 20 µM; in data set [3] (CC50, HepG2, Glucose media), above 20 µM; in data set [4] it was above 250 µM; in [5] (CC50, COLO 205, Galactose media), above 20 µM; in data set [5] (CC50, COLO 205, Glucose media), above 20 µM; in data set [6] (Galactose media), above 20 µM. For the same molecule, the CC50 at 11 days in [6] (Glucose media) is above 20 µM; in [7] (CC50, SNB-78, Galactose media) it was above 20 µM; in data set [7] (CC50, SNB-78, Glucose media), above 20 µM; in data set [8] (CC50, Caki-1, Galactose media) it was above 20 µM; in data set [8] (CC50, Caki-1, Glucose media), above 20 µM; in [10] (CC50, Molt-4, Galactose media), above 20 µM. In data set [10] (CC50, Molt-4, Glucose media), this molecule registered a CC50 at 11 days of 8.7 µM. Besides, in data set [9], the “reduction in mitochondrial DNA synthesis” value is 70–80%.

`C[C@@]1(F)[C@H](O)[C@@H](COP(=O)(O)OP(=O)(O)OP(=O)(O)O)O[C@H]1n1ccc(=O)[nH]c1=O` [triphosphate form of Sofosbuvir]: the pIC50 (in general, −log10 of the IC50, conventionally taken in molar units) in data set [11] was below 3.70.
